From ChEMBL document CHEMBL1133565 (J Med Chem, 2000)

Key:
[1] = molecular target: T1, Sodium-dependent serotonin transporter (Homo sapiens, UniProt P31645); assay: Binding affinity against cloned serotonin human transporter using 40-80 PM [125I]RTI
Procedure, shortened: (§1)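 Membranes from cells expressing recombinant human transporters: DAT in C6 cells, later HEK293; SERT and NET in HEK293. Cells lysed (2 mM HEPES, 1 mM EDTA), spun at 30000g, resuspended in 0.32 M sucrose, about 15 µg protein. GF/C filtration. Duplicates; IC50 converted to Ki by Cheng-Prusoff.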
Target sequence in this assay (P31645 whole entry): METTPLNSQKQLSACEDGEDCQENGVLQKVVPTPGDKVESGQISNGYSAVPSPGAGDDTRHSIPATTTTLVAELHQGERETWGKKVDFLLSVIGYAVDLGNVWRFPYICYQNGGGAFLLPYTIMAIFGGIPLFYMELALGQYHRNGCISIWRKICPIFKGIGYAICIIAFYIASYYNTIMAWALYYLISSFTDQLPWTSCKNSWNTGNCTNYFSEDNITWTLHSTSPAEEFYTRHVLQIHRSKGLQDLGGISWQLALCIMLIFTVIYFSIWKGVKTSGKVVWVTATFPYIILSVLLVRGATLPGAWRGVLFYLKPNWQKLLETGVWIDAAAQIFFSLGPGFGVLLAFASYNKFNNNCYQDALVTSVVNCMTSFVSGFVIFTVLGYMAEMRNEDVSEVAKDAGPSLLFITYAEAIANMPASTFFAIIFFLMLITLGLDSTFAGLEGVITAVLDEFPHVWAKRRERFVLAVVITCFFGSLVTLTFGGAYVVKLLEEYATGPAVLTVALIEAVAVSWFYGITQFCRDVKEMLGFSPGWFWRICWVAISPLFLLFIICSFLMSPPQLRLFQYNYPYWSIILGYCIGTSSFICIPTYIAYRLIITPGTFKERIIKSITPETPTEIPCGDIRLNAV

[2] = molecular target: T2, Sodium-dependent noradrenaline transporter (Homo sapiens, UniProt P23975); assay: Binding affinity against norepinephrine cloned human transporter using 40-80 pM [125I]RTI
Target sequence in this assay (P23975 whole entry): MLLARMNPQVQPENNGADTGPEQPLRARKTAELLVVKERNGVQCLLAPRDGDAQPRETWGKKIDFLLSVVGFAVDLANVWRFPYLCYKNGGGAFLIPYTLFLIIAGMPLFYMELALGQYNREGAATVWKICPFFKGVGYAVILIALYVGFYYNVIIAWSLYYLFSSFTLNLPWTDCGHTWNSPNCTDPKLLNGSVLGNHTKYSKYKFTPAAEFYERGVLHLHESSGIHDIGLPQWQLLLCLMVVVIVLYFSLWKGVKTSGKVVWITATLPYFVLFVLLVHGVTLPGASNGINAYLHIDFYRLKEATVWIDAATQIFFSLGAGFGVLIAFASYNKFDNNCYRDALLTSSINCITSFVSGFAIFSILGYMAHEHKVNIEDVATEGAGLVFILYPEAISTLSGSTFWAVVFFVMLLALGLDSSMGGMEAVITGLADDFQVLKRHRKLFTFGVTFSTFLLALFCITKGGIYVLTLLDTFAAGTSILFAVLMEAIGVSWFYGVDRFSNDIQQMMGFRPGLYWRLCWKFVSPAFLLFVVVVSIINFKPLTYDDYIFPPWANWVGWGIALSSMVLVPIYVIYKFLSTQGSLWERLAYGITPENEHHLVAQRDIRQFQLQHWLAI

Mus musculus = species on record: Mus musculus; assay: Effective dose on 8 hr locomotor assay in mice (value is standard error of the population of 72 independent determinations); assay type: functional
Procedure, shortened: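 Groups of 8 nonhabituated male Swiss-Webster mice (Hsd:ND4, 2-3 months), dosed ip in 0.9% saline vehicle just before testing. Horizontal photobeam breaks counted in 10-min bins for 8 h from 0800 h, one mouse per chamber.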

[3] = molecular target: T3, Sodium-dependent dopamine transporter (Homo sapiens, UniProt Q01959); assay: Ratio of dopamine uptake to dopamine binding
[4] = molecular target: T2, Sodium-dependent noradrenaline transporter; assay: Inhibition of reuptake of [3H]-NE (20 nM) by norepinephrine transporter
Target sequence in this assay (P23975 whole entry): as above

[5] = molecular target: T3, Sodium-dependent dopamine transporter; assay: Binding affinity against cloned human dopamine transporter using 40-80 pM [125I]RTI.; procedure, shortened: as §1
[6] = molecular target: T1, Sodium-dependent serotonin transporter; assay: Inhibition of reuptake of [3H]5-HT (20 nM) by serotonin transporter
Procedure, shortened: (§2)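 Uptake used whole confluent cells: hSERT in HEK293; hDAT in C6, later HEK293. Cells were washed and scraped in PBS at 25 °C, then preincubated 10 min with drug in Krebs HEPES at 25 °C. [3H]5HT or [3H]DA was added at 20 nM final for 10 min, then filtered on 0.05% polyethylenimine-soaked filters. Six drug concentrations, each in triplicate.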
Target sequence in this assay (P31645 whole entry): as the sequence (P31645 whole entry) above

[7] = molecular target: T3, Sodium-dependent dopamine transporter; assay: Inhibition of reuptake of [3H]DA (20 nM) by dopamine transporter; procedure, shortened: as §2
[8] = molecular target: T1, Sodium-dependent serotonin transporter; assay: Ratio of serotonin uptake to serotonin binding
Target sequence in this assay (P31645 whole entry, looked up): as the sequence (P31645 whole entry) above

[9] = molecular target: Monoamine transporters; serotonin & dopamine (Homo sapiens) (UniProt P31645+Q01959); assay: Ratio of inhibition of serotonin uptake to inhibition of dopamine uptake; assay type: protein assay
[10] = molecular target: T2, Sodium-dependent noradrenaline transporter; assay: Ratio of norepinephrine uptake to norepinephrine binding
Target sequence in this assay (P23975 whole entry, looked up): as the sequence (P23975 whole entry) above

[11] = Effective dose for generalization to 10 mg/kg cocaine in rat (value is standard error of the population of 88 independent determinations); assay type: functional

Sequence of Monoamine transporters; serotonin & dopamine (Homo sapiens) (P31645 whole entry, looked up): as the sequence (P31645 whole entry) above
Sequence of Monoamine transporters; serotonin & dopamine (Homo sapiens) (Q01959 whole entry, looked up): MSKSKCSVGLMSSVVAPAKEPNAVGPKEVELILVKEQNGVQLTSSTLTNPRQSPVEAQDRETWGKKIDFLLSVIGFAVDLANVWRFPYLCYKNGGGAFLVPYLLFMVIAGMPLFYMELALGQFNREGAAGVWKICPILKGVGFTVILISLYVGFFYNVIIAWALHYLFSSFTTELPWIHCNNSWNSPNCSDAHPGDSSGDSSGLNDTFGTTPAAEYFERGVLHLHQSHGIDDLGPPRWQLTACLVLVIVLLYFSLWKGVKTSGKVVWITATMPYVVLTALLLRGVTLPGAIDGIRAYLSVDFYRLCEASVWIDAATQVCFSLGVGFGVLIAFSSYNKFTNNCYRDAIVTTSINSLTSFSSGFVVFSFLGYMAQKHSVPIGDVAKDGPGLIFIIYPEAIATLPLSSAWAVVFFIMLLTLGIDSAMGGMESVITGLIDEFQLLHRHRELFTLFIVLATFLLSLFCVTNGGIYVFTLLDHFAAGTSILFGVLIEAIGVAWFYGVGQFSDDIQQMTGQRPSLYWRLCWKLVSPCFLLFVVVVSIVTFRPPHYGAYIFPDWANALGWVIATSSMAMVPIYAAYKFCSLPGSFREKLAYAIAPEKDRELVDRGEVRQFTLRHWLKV
T3 sequence (Q01959 whole entry): as the sequence (Q01959 whole entry, looked up) above

Compound	Ki [1] [nM]	Ki [2] [nM]	ED50 (Mus musculus) [mg/kg]	Ratio [3]	IC50 [4] [nM]	Ki [5] [nM]	IC50 [6] [nM]	IC50 [7] [nM]	Ratio [8]	Ratio [9]	Ratio [10]	ED50 [11] [mg/kg]
Clc1ccc([C@@H]2C[C@@H](NCc3ccccc3)c3ccccc32)cc1Cl (relative stereo)	380	460	> 20	1.6	2600	80	> 10000	130	–	–	–	–
CN(Cc1ccccc1)[C@H]1C[C@@H](c2ccc(Cl)c(Cl)c2)c2ccccc21 (relative stereo)	300	> 10000	–	–	> 10000	> 10000	700	–	2.3	–	–	–
CCN(C)[C@H]1C[C@@H](c2ccc(Cl)c(Cl)c2)c2ccccc21 (relative stereo)	13	2400	–	0.8	4400	660	72	530	5.5	0.14	1.8	–
CN(C)[C@H]1C[C@@H](c2ccc(Cl)c(Cl)c2)c2ccccc21 (relative stereo)	2.4	150	–	8.7	86	63	5.5	550	2.3	0.01	–	–
CN(C)[C@@H]1C[C@@H](c2ccc(Cl)c(Cl)c2)c2ccccc21 (relative stereo)	–	–	–	11	–	–	–	–	200	0.033	–	–
CCCN[C@H]1C[C@@H](c2ccc(Cl)c(Cl)c2)c2ccccc21 (relative stereo)	500	540	–	2.2	630	280	1300	620	2.6	2.1	1.2	–
CC(C)(C)N[C@@H]1C[C@@H](c2ccc(Cl)c(Cl)c2)c2ccccc21 (relative stereo)	740	150	> 28	2.8	310	130	3100	370	4.2	8.4	2.1	–
CC(C)N(C)[C@@H]1C[C@@H](c2ccc(Cl)c(Cl)c2)c2ccccc21	44	260	2.9	1.1	420	180	1500	190	34	7.9	–	3.3
CN[C@@H]1C[C@@H](c2ccc(Cl)c(Cl)c2)c2ccccc21 (relative stereo) [(R,S)-INDATRALINE]	–	–	1.2	–	–	–	–	–	–	–	–	–
CC(C)(C)N[C@H]1C[C@@H](c2ccc(Cl)c(Cl)c2)c2ccccc21 (relative stereo)	1700	1100	–	2.3	1800	650	> 10000	1500	–	–	1.6	–
CCCN(C)[C@@H]1C[C@@H](c2ccc(Cl)c(Cl)c2)c2ccccc21 (relative stereo)	91	400	1.7	1.4	640	250	190	340	2.1	0.56	1.6	1.5
CCCN[C@@H]1C[C@@H](c2ccc(Cl)c(Cl)c2)c2ccccc21 (relative stereo)	130	55	8.1	0.24	130	220	480	53	3.7	9.1	2.4	2.3
CC(C)N[C@H]1C[C@@H](c2ccc(Cl)c(Cl)c2)c2ccccc21 (relative stereo)	130	3500	–	3.1	1500	450	300	1400	2.3	0.21	0.43	–
CN(C)[C@@H]1C[C@@H](c2ccc(Cl)c(Cl)c2)c2ccccc21.O=C(O)/C=C\C(=O)O (relative stereo)	0.33	95	2.4	–	34	19	65	200	–	–	–	1.3
CCN[C@H]1C[C@@H](c2ccc(Cl)c(Cl)c2)c2ccccc21	4.7	–	–	11	170	140	19	1000	4	0.02	–	–
